Measured values as given in ChEMBL document CHEMBL2046346, “Discovery of phenylpropanoic acid derivatives containing polar functionalities as potent and orally bioavailable G protein-coupled receptor 40 agonists for the treatment of type 2 diabetes” (J Med Chem, 2012).
pEC50, pKi: −log10 of the molar value. Activity calls are given as the source filed them. The calls are words filed in the database; no cut-off is given here.

What was measured:
[1] = target: T1, Free fatty acid receptor 1 (Homo sapiens, UniProt O14842); test: Displacement of 3-[4-({2',6'-dimethyl-6-[(4-[3H])phenylmethoxy]biphenyl-3-yl}methoxy)phenyl] propanoic acid from human GPR40 receptor expressed in CHO cell membrane after 90 mins by liquid scintillation counting in the presence of 0.2% BSA; type: cell membranes
T1 sequence (O14842 whole entry): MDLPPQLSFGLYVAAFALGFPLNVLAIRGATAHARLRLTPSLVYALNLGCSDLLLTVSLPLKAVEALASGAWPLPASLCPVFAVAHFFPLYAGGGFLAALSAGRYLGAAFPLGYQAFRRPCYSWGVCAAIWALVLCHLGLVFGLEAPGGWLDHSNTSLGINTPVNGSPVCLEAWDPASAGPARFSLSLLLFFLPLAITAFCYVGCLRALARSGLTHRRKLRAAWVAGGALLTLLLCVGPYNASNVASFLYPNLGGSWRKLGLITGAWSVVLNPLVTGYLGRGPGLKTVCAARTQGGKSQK
How it was run: (§1)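 Membranes from CHO lines stably expressing human or rat GPR40, buffer 25 mmol/L Tris-HCl pH 7.5, 5 mmol/L EDTA, protease inhibitors, 0.05% CHAPS, 0.2% fatty-acid-free BSA. Tritiated ligand at 2 or 6 nmol/L with graded test compound, 90 min room temperature, GF/C filtration, scintillation counting. Nonspecific binding: 10 μmol/L unlabeled ligand. IC50 by nonlinear regression, Ki = IC50/(1+[L]/Kd).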

Rattus norvegicus [2] = species on record: Rattus norvegicus; test: Insulinotropic activity in rat INS1(833/15) cells assessed as increase in insulin secretion at 1 uM after 2 hrs by competitive enzyme immunoassay in the presence of 1 mM glucose; type: functional, cell-based
How it was run: (§2)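 INS-1 833/15 cells seeded on poly-L-lysine, cultured 2 days, preincubated in KRBH (0.2% FFA-free BSA) with 1 mM glucose, then 2 h in KRBH at 1–16 mM glucose with or without compound (DMSO vehicle). Secreted insulin by EIA; expressed as fold over 1 mM glucose alone, mean ± SD (n = 3–6).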

[3] = Lipophilicity, log D of the compound by RP-HPLC analysis; type: physicochemical
[4] = target: T1, Free fatty acid receptor 1; test: Agonist activity at human GPR40 receptor expressed in CHO cells assessed as increase in intracellular calcium level for 90 secs by FLIPR assay in the presence of 0.1% BSA; type: functional, cell-based
How it was run: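 CHO dhfr cells stably expressing human GPR40 plated overnight, loaded 60 min at 37 °C with Fluo 4 AM (2.5 μg/mL), 2.5 mmol/L probenecid, 0.1% fatty acid-free BSA. Ca2+ rise after compound addition read 90 s; response scaled between vehicle (0%) and 10 μM γ-linolenic acid (100%).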

[5] = Cytotoxicity against human HepG2 cells assessed as intracellular ATP level at 10 uM after 24 hrs by ATPlite assay relative to control; type: cell-based; conditions: read-out: Activity
How it was run: (§3)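 HepG2 cells seeded 2 × 10^4/well, treated 1 day in DMEM with 0.5% FBS, 2 mM L-glutamine, 1 mM pyruvate. ATP measured by ATPlite luminescence; % of 1% DMSO control (RLU ratio ×100), n = 3.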

[6] = Metabolic stability in human hepatic microsomes; type: ADME; conditions: liver microsomes, read-out: Stability
Rattus norvegicus [7] = species on record: Rattus norvegicus; test: Insulinotropic activity in rat INS1(833/15) cells assessed as increase in insulin secretion at 1 uM after 2 hrs by competitive enzyme immunoassay in the presence of 4 mM glucose; type: functional, cell-based; how it was run: as §2
[8] = Cytotoxicity against human HepG2 cells assessed as intracellular ATP level at 30 uM after 24 hrs by ATPlite assay relative to control; type: cell-based; conditions: read-out: Activity; how it was run: as §3
Rattus norvegicus [9] = species on record: Rattus norvegicus; test: Insulinotropic activity in rat INS1(833/15) cells assessed as increase in insulin secretion after 2 hrs by competitive enzyme immunoassay in the presence of 11 mM glucose; type: functional, cell-based; how it was run: as §2
[10] = target: Free fatty acid receptor 1 (Rattus norvegicus, UniProt Q8K3T4); test: Displacement of 3-[4-({2',6'-dimethyl-6-[(4-[3H])phenylmethoxy]biphenyl-3-yl}methoxy)phenyl] propanoic acid from rat GPR40 receptor expressed in CHO cell membrane after 90 mins by liquid scintillation counting in the presence of 0.2% BSA; type: cell membranes; how it was run: as §1
Free fatty acid receptor 1 (Rattus norvegicus, UniProt Q8K3T4), sequence (Q8K3T4 whole entry): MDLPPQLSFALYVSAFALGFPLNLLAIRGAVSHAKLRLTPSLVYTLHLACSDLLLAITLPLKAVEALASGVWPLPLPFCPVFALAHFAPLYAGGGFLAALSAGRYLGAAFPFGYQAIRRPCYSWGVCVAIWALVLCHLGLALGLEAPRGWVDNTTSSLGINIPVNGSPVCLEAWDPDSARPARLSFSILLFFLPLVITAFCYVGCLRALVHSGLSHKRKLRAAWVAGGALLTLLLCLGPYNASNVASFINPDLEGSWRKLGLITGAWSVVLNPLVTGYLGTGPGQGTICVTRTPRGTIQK

Rattus norvegicus [11] = species on record: Rattus norvegicus; test: Insulinotropic activity in rat INS1(833/15) cells assessed as increase in insulin secretion at 1 uM after 2 hrs by competitive enzyme immunoassay in the presence of 16 mM glucose; type: functional, cell-based; how it was run: as §2
HepG2 [12] = test: Induction of apoptosis in human HepG2 cells assessed as caspase 3/7 activity at 10 uM after 24 hrs by caspase Glo assay relative to staurosporine; type: cell-based; conditions: hepg2, 24 h
How it was run: (§4)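 HepG2 cells seeded 2 × 10^4/well, treated 1 day in DMEM with 0.5% FBS, 2 mM L-glutamine, 1 mM pyruvate. Caspase-Glo 3/7 luminescence; activity = (compound − 1% DMSO)/(30 μM staurosporine − 1% DMSO) ×100, n = 3.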

HepG2 [13] = test: Induction of apoptosis in human HepG2 cells assessed as caspase 3/7 activity at 30 uM after 24 hrs by caspase Glo assay relative to staurosporine; type: cell-based; conditions: hepg2, 24 h; how it was run: as §4
Rattus norvegicus [14] = species on record: Rattus norvegicus; test: Insulinotropic activity in rat INS1(833/15) cells assessed as increase in insulin secretion at >0.1 uM after 2 hrs by competitive enzyme immunoassay in the presence of 11 mM glucose; type: functional, cell-based; how it was run: as §2
Rattus norvegicus [15] = species on record: Rattus norvegicus; test: Insulinotropic activity in rat INS1(833/15) cells assessed as increase in insulin secretion at 1 uM after 2 hrs by competitive enzyme immunoassay in the presence of >6 mM glucose; type: functional, cell-based; how it was run: as §2
Rattus norvegicus [16] = test: Induction of hypoglycemia in fasted Sprague-Dawley rat assessed as increase in insulin secretion level at 30 mg/kg, po after 30 mins; type: organism-based; design: dose 30 mg/kg, route oral; conditions: in vivo, 0.5 h
How it was run: (§5)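 Eight-week-old male SD rats fasted overnight, grouped by body weight (n = 6), single oral dose in 0.5% methylcellulose vehicle; tail-vein blood before and 0.5, 1, 2, 3 h after dosing; plasma glucose by analyzer, insulin by ELISA; mean ± SD.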

Rattus norvegicus [17] = species on record: Rattus norvegicus; test: Insulinotropic activity in rat INS1(833/15) cells assessed as increase in insulin secretion at 30 uM after 2 hrs by competitive enzyme immunoassay in the presence of low concentration of glucose; type: functional, cell-based; how it was run: as §2
Rattus norvegicus [18] = species on record: Rattus norvegicus; test: Insulinotropic activity in rat INS1(833/15) cells assessed as increase in insulin secretion at 30 uM after 2 hrs by competitive enzyme immunoassay in the presence of 11 mM glucose; type: functional, cell-based; how it was run: as §2
Rattus norvegicus [19] = test: Induction of hypoglycemia in fasted Sprague-Dawley rat assessed as decrease in plasma glucose level below normal fasting level at 10 mg/kg, po; type: organism-based; design: dose 10 mg/kg, route oral; conditions: in vivo; how it was run: as §5
Rattus norvegicus [20] = species on record: Rattus norvegicus; test: Insulinotropic activity in rat INS1(833/15) cells assessed as increase in insulin secretion at 30 uM after 2 hrs by competitive enzyme immunoassay in the presence of 16 mM glucose; type: functional, cell-based; how it was run: as §2
Rattus norvegicus [21] = test: Insulinotropic activity in fasted Wistar fatty rat assessed as decrease in blood glucose level at 0.3 mg/kg, po administered 30 mins prior to glucose-challenge by oral glucose tolerance test relative to vehicle treated control; type: functional, organism-based; design: dose 0.3 mg/kg
How it was run: (§6)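 Thirteen-week-old female Wistar fatty rats, overnight fasted, grouped on body weight, PG, TG, NEFA (n = 6). Oral dose (0.1–1 mg/kg, 0.5% methylcellulose vehicle) 30 min before oral glucose 1 g/kg; tail-vein blood at 0, 10, 30, 60, 120 min; plasma glucose by analyzer, insulin by RIA.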

Rattus norvegicus [22] = test: Induction of hypoglycemia in fasted Sprague-Dawley rat assessed as decrease in plasma glucose level below normal fasting level at 30 mg/kg, po; type: organism-based; design: dose 30 mg/kg, route oral; conditions: in vivo; how it was run: as §5
Rattus norvegicus [23] = test: Toxicity in rat assessed as adverse effect at 15 to 150 mg/kg, po after 4 weeks; type: organism-based; design: dose 15-150 mg/kg, route oral; conditions: in vivo, 672 h
How it was run: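 Normal rats dosed orally at 15, 50 and 150 mg/kg for 4 weeks; adverse effects recorded.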

Rattus norvegicus [24] = test: Induction of hypoglycemia in fasted Sprague-Dawley rat assessed as increase in insulin secretion level at 30 mg/kg, po after 30 mins; conditions: in vivo, 0.5 h
Rattus norvegicus [25] = test: Insulinotropic activity in po dosed fasted Wistar fatty rat assessed as increase in insulin secretion administered 30 mins prior to glucose-challenge by oral glucose tolerance test relative to vehicle treated control; type: functional, organism-based; how it was run: as §6
Rattus norvegicus [26] = test: Insulinotropic activity in po dosed fasted Wistar fatty rat assessed as decrease in blood glucose level administered 30 mins prior to glucose-challenge by oral glucose tolerance test relative to vehicle treated control; type: functional, organism-based; how it was run: as §6
Rattus norvegicus [27] = species on record: Rattus norvegicus; test: Insulinotropic activity in rat INS1(833/15) cells assessed as increase in insulin secretion at 10 uM after 2 hrs by competitive enzyme immunoassay in the presence of 16 mM glucose; type: functional, cell-based; how it was run: as §2
Rattus norvegicus [28] = species on record: Rattus norvegicus; test: Insulinotropic activity in rat INS1(833/15) cells assessed as increase in insulin secretion at 10 uM after 2 hrs by competitive enzyme immunoassay in the presence of low concentration of glucose; type: functional, cell-based; how it was run: as §2
Rattus norvegicus [29] = species on record: Rattus norvegicus; test: Insulinotropic activity in rat INS1(833/15) cells assessed as increase in insulin secretion at 10 uM after 2 hrs by competitive enzyme immunoassay in the presence of 11 mM glucose; type: functional, cell-based; how it was run: as §2
[30] = Metabolic stability in rat hepatic microsomes; type: ADME; conditions: liver microsomes, read-out: Stability

Compound	pKi [1]	logD [3]	pEC50 [4]	viability at 24 h, 10 µM [5]	microsomal CLint [6]	viability at 24 h, 30 µM [8]	pKi [10]	Activity (HepG2 [12])	Activity (HepG2 [13])	microsomal CLint [30]	other results
Cc1cc(OC2CCS(=O)(=O)CC2)cc(C)c1-c1cccc(COc2ccc(CCC(=O)O)c(F)c2)c1	7.80	3.06	7.60	79.8%	3 µL/min/mg	38%	8.19	-0.5%	28.9%		Activity (Rattus norvegicus [2]): inactive; Activity (Rattus norvegicus [7]): inactive; Activity (Rattus norvegicus [9]): Dose-dependent effect; Activity (Rattus norvegicus [11]): Active; Activity (Rattus norvegicus [14]): Active; Activity (Rattus norvegicus [15]): Active
COc1ccc(Cl)cc1C(=O)NCCc1ccc(S(=O)(=O)NC(=O)NC2CCCCC2)cc1 [GLYBURIDE]											Activity (Rattus norvegicus [16]): Toxic; Activity (Rattus norvegicus [17]): Active; Activity (Rattus norvegicus [18]): Active; Activity (Rattus norvegicus [19]): Toxic; Activity (Rattus norvegicus [20]): Active
Cc1cc(OCC2(O)CCS(=O)(=O)CC2)cc(C)c1-c1cccc(CNc2ccc(CCC(=O)O)c(F)c2)c1	7.72	2.14	7.54	88.1%	2 µL/min/mg	75.9%	8.35	0.8%	0.5%		Activity (Rattus norvegicus [21]): Active; Activity (Rattus norvegicus [22]): Non-toxic; Activity (Rattus norvegicus [23]): Non-toxic; Activity (Rattus norvegicus [24]): Toxic; Activity (Rattus norvegicus [25]): Dose-dependent effect; Activity (Rattus norvegicus [26]): Dose-dependent effect
CC(C)[C@H]1CC[C@H](C(=O)N[C@H](Cc2ccccc2)C(=O)O)CC1											Activity (Rattus norvegicus [27]): Active; Activity (Rattus norvegicus [28]): Active; Activity (Rattus norvegicus [29]): Active
Cc1cc(OCCCN2CCCC2=O)cc(C)c1-c1cccc(COc2ccc(CCC(=O)O)c(F)c2)c1	7.68	3.51	7.49	54.1%	7 µL/min/mg	30.3%	8.01	0.2%	20.3%	5 µL/min/mg	
CCS(=O)(=O)CCOc1cc(C)c(-c2cccc(COc3ccc(CCC(=O)O)c(F)c3)c2)c(C)c1	7.82	3.02	7.60	79.8%	6 µL/min/mg	32.5%	8.38	-1.1%	17.7%	10 µL/min/mg	
